The results in this text go back to ChEMBL document CHEMBL3853346, “Synthesis of arylated coumarins by Suzuki-Miyaura cross-coupling. Reactions and anti-HIV activity” (Bioorg Med Chem, 2016).

Molecules are shown by their SMILES. ≈ marks a conversion by molar mass, not a printed value.

As a reminder, the IC50 is the concentration needed to halve the response being measured. A word on the CC50: it is the concentration at which the toxic effect on the cells reaches its halfway point.

Data set [1] deals with Human immunodeficiency virus 1. As to the kind of experiment: Antiviral activity against HIV-1 3B infected in human MT-4 cells assessed as protection against virus induced cytopathic effect after 5 days by MTT assay. Type of data set: functional, cell-based. Particulars: Human immunodeficiency virus 1, 3B, MT4, 120 h. Summed up:
(§1)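 MT-4 cells, exponentially growing, resuspended at 6 x 10⁵ cells/mL and infected with HIV-1 IIIB or HIV-2 ROD at 100-300 CCID50. Test compounds added as serial 5-fold dilutions in triplicate wells at the start. Untreated infected and mock-infected controls included. Viability read by MTT spectrophotometrically 5 days post-infection. EC50 is the concentration giving 50% protection from virus-induced cytopathic effect.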
For orientation: Protection from cytopathic effect is a common read-out in antiviral testing.

Data set [2] is described as follows: Antiviral activity against HIV-2 ROD infected in human MT-4 cells assessed as protection against virus induced cytopathic effect after 5 days by MTT assay. Type of data set: functional, cell-based, Human immunodeficiency virus type 2 (ISOLATE ROD). Particulars: Human immunodeficiency virus 2, MT4, 120 h. The method in brief: as §1
Data set [3] is described as follows: Cytotoxicity against human MT4 cells assessed as reduction in cell viability after 5 days by MTT assay. The format is toxicity, cell-based. The method in brief: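 Mock-infected MT-4 cells (6 x 10⁵ cells/mL) were run in parallel with the infected series. Serial 5-fold compound dilutions were tested in triplicate wells, with culture medium in place of virus. Viability was measured by MTT at day 5. CC50 is the concentration that reduces viability of mock-infected cells by 50%.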
On the technique in general: Tetrazolium assays rely on reduction of a dye to a coloured formazan, in cell work by metabolically active cells.

The nature of data set [4]: Selectivity index, ratio of CC50 for human MT-4 cells to IC50 for HIV-1 3B infected in human MT-4 cells. The format is functional, MT4. The method in brief: (§2)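 Selectivity index is CC50 in mock-infected MT-4 cells divided by IC50 against HIV-1 IIIB or HIV-2 ROD. Both values come from parallel 5-day MTT assays in the same plates.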
Data set [5] can be described thus: Selectivity index, ratio of CC50 for human MT-4 cells to IC50 for HIV-2 ROD infected in human MT-4 cells. Type of data set: functional, MT4. The method in brief:
as §2

Take `COc1cccc(-c2cc3oc(=O)cc(C)c3cc2OS(=O)(=O)C(F)(F)F)c1`: the IC50 in data set [1] and in data set [2] was over 18.9 µg/mL throughout. Further, the CC50 at 120 h in data set [3] came out at 18.9 µg/mL (≈ 45.5 µM). Besides, the “Ratio CC50/IC50” value in data set [4] and in data set [5] was under 1 each time.
Turning to `COc1ccc(-c2cc3oc(=O)cc(C)c3cc2-c2ccc(F)cc2)cc1`, the IC50 in data set [1] and in data set [2] was over 10.9 µg/mL throughout. The CC50 at 120 h in data set [3] stood at 10.9 µg/mL (≈ 30.3 µM). The “Ratio CC50/IC50” value in data set [4] and in data set [5] was under 1 each time.
Take `COc1ccc(-c2cc3oc(=O)cc(C)c3cc2-c2cc(C)cc(C)c2)cc1`: the IC50 in data set [1] and in data set [2] was over 2.08 µg/mL each time. The CC50 at 120 h in data set [3] turned out to be 2.08 µg/mL (≈ 5.61 µM). Also, the “Ratio CC50/IC50” value in data set [4] and in data set [5] was under 1 each time.
Turning to `Cc1ccc(-c2cc3oc(=O)cc(C)c3cc2OS(=O)(=O)C(F)(F)F)cc1`, the half-inhibitory concentration (IC50) in data set [1] and in data set [2] was over 11 µg/mL in each case. Also, the CC50 at 120 h in data set [3] is 11 µg/mL (≈ 27.6 µM). Besides, the “Ratio CC50/IC50” value in data set [4] and in data set [5] was under 1 each time.
As for `Cc1cc(C)cc(-c2cc3oc(=O)cc(C)c3cc2-c2cc(C)cc(C)c2)c1`, the half-maximal inhibitory concentration (IC50) in data set [1] is 4.57 µg/mL (≈ 12.4 µM); in data set [2], over 14.4 µg/mL. In addition, the CC50 at 120 h in data set [3] came out at 14.4 µg/mL (≈ 39.1 µM). For the same molecule, the “Ratio CC50/IC50” value is listed as 3 in data set [4] and under 1 in data set [5].
The corresponding values for `COc1ccc(-c2cc3oc(=O)cc(C)c3cc2-c2cccc(C)c2)cc1` are over 7.4 µg/mL, over 7.4 µg/mL, 7.4 µg/mL (≈ 20.8 µM), under 1 and under 1.
As for `CCOc1ccc(-c2cc3oc(=O)cc(C)c3cc2-c2ccc(OCC)cc2)cc1`, the IC50 in data set [1] and in data set [2] was over 37.3 µg/mL in each case. Besides, the 50% cytotoxic concentration (CC50) at 120 h in data set [3] was determined as 37.3 µg/mL (≈ 93.2 µM). Further, the “Ratio CC50/IC50” value in data set [4] and in data set [5] was under 1 throughout.
Turning to `Cc1cc(=O)oc2cc(-c3ccc(Cl)cc3)c(-c3ccc(Cl)cc3)cc12`, the IC50 in data set [1] and in data set [2] was over 16 µg/mL in each case. The CC50 at 120 h in data set [3] was 16 µg/mL (≈ 41.9 µM). The “Ratio CC50/IC50” value in data set [4] and in data set [5] was under 1 each time.
In the case of `COc1ccc(-c2cc3oc(=O)cc(C)c3cc2-c2ccc(OC)cc2)cc1`, the IC50 in data set [1] and in data set [2] was over 11 µg/mL each time. Moreover, the half-maximal cytotoxic concentration (CC50) at 120 h in data set [3] was 11 µg/mL (≈ 29.5 µM). Further, the “Ratio CC50/IC50” value in data set [4] and in data set [5] was under 1 each time.
For the molecule `Cc1cc(=O)oc2cc(-c3ccc(C(F)(F)F)cc3)c(OS(=O)(=O)C(F)(F)F)cc12`, the concentration for half-maximal inhibition (IC50) in data set [1] and in data set [2] was over 80.3 µg/mL each time. The half-maximal cytotoxic concentration (CC50) at 120 h in data set [3] was found to be 80.3 µg/mL (≈ 178 µM). Moreover, the “Ratio CC50/IC50” value in data set [4] and in data set [5] was under 1 each time.
`Cc1cc(=O)oc2cc(OS(=O)(=O)C(F)(F)F)c(OS(=O)(=O)C(F)(F)F)cc12`: the IC50 in data set [1] and in data set [2] was over 43.5 µg/mL in each case. The CC50 at 120 h in data set [3] worked out at 43.5 µg/mL (≈ 95.3 µM). Further, the “Ratio CC50/IC50” value in data set [4] and in data set [5] was under 1 each time.
As to `COc1ccc(-c2cc3oc(=O)cc(C)c3cc2OS(=O)(=O)C(F)(F)F)c(OC)c1OC`, the 50% inhibitory concentration (IC50) in data set [1] and in data set [2] was over 2.13 µg/mL each time. For the same molecule, the CC50 at 120 h in data set [3] is 2.13 µg/mL (≈ 4.49 µM). Moreover, the “Ratio CC50/IC50” value in data set [4] and in data set [5] was under 1 each time.
Consider `COc1ccc(-c2cc3oc(=O)cc(C)c3cc2OS(=O)(=O)C(F)(F)F)cc1`, for which the 50% inhibitory concentration (IC50) in data set [1] and in data set [2] was over 10.6 µg/mL in each case. Further, in data set [3], the 50% cytotoxic concentration (CC50) at 120 h is at least 10.6 µg/mL. Besides, the “Ratio CC50/IC50” value in data set [4] and in data set [5] was under 1 in each case.
Consider `Cc1cc(C)cc(-c2cc3oc(=O)cc(C)c3cc2OS(=O)(=O)C(F)(F)F)c1`, for which the IC50 in data set [1] and in data set [2] was over 33.1 µg/mL throughout. Besides, in data set [3], the 50% cytotoxic concentration (CC50) at 120 h was 33.1 µg/mL (≈ 80.3 µM). The “Ratio CC50/IC50” value in data set [4] and in data set [5] was under 1 each time.
In the case of `CCOc1ccc(-c2cc3oc(=O)cc(C)c3cc2OS(=O)(=O)C(F)(F)F)cc1`, the half-inhibitory concentration (IC50) in data set [1] and in data set [2] was over 27.2 µg/mL in each case. Further, in data set [3], the CC50 at 120 h was at least 27.2 µg/mL. Moreover, the Ratio CC50/IC50 in data set [4] and in data set [5] was under 1 in each case.
For `Cc1cc(=O)oc2cc(-c3ccc(C(C)(C)C)cc3)c(OS(=O)(=O)C(F)(F)F)cc12`, the IC50 in data set [1] and in data set [2] was over 10.3 µg/mL throughout. The CC50 at 120 h in data set [3] was found to be 10.3 µg/mL (≈ 23.3 µM). Also, the “Ratio CC50/IC50” value in data set [4] and in data set [5] was under 1 each time.
For the molecule `Cc1cc(=O)oc2cc(-c3ccccc3)c(-c3ccccc3)cc12`, the IC50 in data set [1] and in data set [2] was over 13.8 µg/mL each time. Moreover, the CC50 at 120 h in data set [3] was determined as 13.8 µg/mL (≈ 44.1 µM). The “Ratio CC50/IC50” value in data set [4] and in data set [5] was under 1 in each case.
With `COc1ccc(-c2cc3oc(=O)cc(C)c3cc2-c2ccc(Cl)cc2)cc1`, the half-inhibitory concentration (IC50) in data set [1] and in data set [2] was over 2.06 µg/mL in each case. The 50% cytotoxic concentration (CC50) at 120 h in data set [3] stood at 2.06 µg/mL (≈ 5.47 µM). In addition, the “Ratio CC50/IC50” value in data set [4] and in data set [5] was under 1 throughout.
As to `Cc1cccc(-c2cc3oc(=O)cc(C)c3cc2OS(=O)(=O)C(F)(F)F)c1`, the figures for the half-inhibitory concentration (IC50) in data set [1] and in data set [2] were 13.2 µg/mL (≈ 33.1 µM) and over 61.3 µg/mL, respectively. Besides, the CC50 at 120 h in data set [3] was determined as 61.3 µg/mL (≈ 154 µM). Further, the “Ratio CC50/IC50” value in data set [4] is listed as 5; in data set [5] it was under 1.
With `Cc1cc(=O)oc2cc(-c3ccc(F)cc3)c(OS(=O)(=O)C(F)(F)F)cc12`, the IC50 in data set [1] and in data set [2] was over 10.6 µg/mL throughout. Moreover, the CC50 at 120 h in data set [3] was found to be 10.6 µg/mL (≈ 26.4 µM). The “Ratio CC50/IC50” value in data set [4] and in data set [5] was under 1 in each case.
For `Cc1cc(=O)oc2cc(-c3ccc(Cl)cc3)c(OS(=O)(=O)C(F)(F)F)cc12`, the IC50 was over 30.6 µg/mL in data set [1] and over 35.6 µg/mL in data set [2]. In addition, the CC50 at 120 h in data set [3] is 35.6 µg/mL (≈ 85.1 µM). For the same molecule, the “Ratio CC50/IC50” value in data set [4] and in data set [5] was under 1 in each case.
Take `Cc1cc(=O)oc2cc(-c3ccccc3)c(OS(=O)(=O)C(F)(F)F)cc12`: the half-inhibitory concentration (IC50) in data set [1] and in data set [2] was over 12.5 µg/mL in each case. Besides, the CC50 at 120 h in data set [3] is 12.6 µg/mL (≈ 32.7 µM). The “Ratio CC50/IC50” value in data set [4] and in data set [5] was under 1 each time.
`Cc1ccnc2c1NC(=O)c1cccnc1N2C1CC1` [NEVIRAPINE]: the IC50 in data set [2] is over 4 µg/mL. The 50% cytotoxic concentration (CC50) at 120 h in data set [3] was over 4 µg/mL. In addition, the “Ratio CC50/IC50” value was over 80 in data set [4] and under 1 in data set [5].
Take `Cc1cn([C@H]2C[C@H](N=[N+]=[N-])[C@@H](CO)O2)c(=O)[nH]c1=O` [ZIDOVUDINE]: the half-maximal inhibitory concentration (IC50) in data set [2] was 0.00094 µg/mL (≈ 0.00352 µM). Besides, the CC50 at 120 h in data set [3] was over 25 µg/mL. Also, the “Ratio CC50/IC50” value in data set [4] is over 11363; in data set [5], over 26596.
